Experimental data of several laboratories.
Organism: Staphylococcus aureus
Read-out: microbial growth

Structure (SMILES) | assay | test system | conditions | MIC
Cl.O=C(O)CNC(=O)c1ccc(NC(=O)c2cc(Br)c(Br)[nH]2)c(N2CCNCC2)c1 | broth dilution | ATCC29213 |  | > 32 µg/mL
CC1CCC(C(C)C)C(OC(=O)C=Cc2ccc(O)c(O)c2)C1 (centres unmarked) | broth dilution | FDA209 |  | 4 µg/mL
O=c1c(O[C@@H]2O[C@H](CO)[C@@H](O)[C@H](O)[C@H]2O)c(-c2ccc(O)c(O)c2)oc2cc(O)cc(O)c12 | broth dilution |  | 16 h | > 100 µg/mL
Cc1nn(-c2ccccc2)c2c1C(c1ccco1)N(C(=O)c1ccncc1)N2 (centres unmarked) |  | MTCC96 | 24 h | 64 µg/mL
O=C(C=Cc1ccc(O)c(O)c1)OCc1ccccc1 | broth dilution | FDA209 |  | 8 µg/mL
Cl.N[C@H]1CCN(c2cc(C(=O)NCC(=O)O)ccc2NC(=O)c2cc(Br)c(Br)[nH]2)C1 | broth dilution | ATCC29213 |  | > 32 µg/mL
C[C@@H]1O[C@@H](OC[C@H]2O[C@@H](Oc3c(-c4ccc(OCCO)c(OCCO)c4)oc4cc(OCCO)cc(O)c4c3=O)[C@H](O)[C@@H](O)[C@@H]2O)[C@H](O)[C@H](O)[C@H]1O | broth dilution |  | 16 h | > 1020 µg/mL
O=C(C=Cc1ccc(O)c(O)c1)Oc1cccc2cccnc12 | broth dilution | FDA209 |  | 8 µg/mL
Cc1[nH]c(C(=O)Nc2ccc(C(=O)NCC(=O)O)cc2N2CC[C@@H](N)C2)c(Cl)c1Cl.Cl | broth dilution | ATCC29213 |  | > 32 µg/mL
O=C(O)[C@H]1O[C@@H](Oc2c(-c3ccc(O)c(O)c3)oc3cc(O)cc(O)c3c2=O)[C@H](O)[C@@H](O)[C@@H]1O | broth dilution |  | 16 h | > 250 µg/mL
O=C(C=Cc1ccc(O)c(O)c1)OCCc1ccccc1 | broth dilution | FDA209 |  | 16 µg/mL
CN[C@H](CC(C)C)C(=O)N[C@H]1C(=O)N[C@@H](CC(N)=O)C(=O)N[C@H]2C(=O)N[C@H]3C(=O)N[C@H](C(=O)N[C@H](C(=O)O)c4cc(O)cc(O)c4-c4cc3ccc4O)[C@H](O)c3ccc(c(Cl)c3)Oc3cc2cc(c3O[C@@H]2O[C@H](CO)[C@@H](O)[C@H](O)[C@H]2O[C@H]2C[C@](C)(N)[C@H](O)[C@H](C)O2)Oc2ccc(cc2Cl)[C@H]1O |  | BAA44 MRSA |  | 1 µM
C=C/C=C(\C)CC[C@H]1C[C@H](O)CC(=O)O1 | broth dilution | ATCC6538P |  | 256 µg/mL
CC(O)CSc1nnc(-c2cc3c(ccc4ccccc43)o2)n1-c1ccccc1 (centres unmarked) |  |  |  | 10000 µg/mL
O=C(N[C@H](CO)[C@H](O)c1ccc([N+](=O)[O-])cc1)C(Cl)Cl |  |  | 24 h | 5 to 10 µM
Cc1[nH]c(C(=O)Nc2ccc(C(=O)NCC(=O)O)cc2N2CC[C@@H](NC(=O)OC(C)(C)C)C2)c(Cl)c1Cl | broth dilution | ATCC29213 |  | > 32 µg/mL
CC(C)=CCCC(C)=CC1c2c(C)nn(-c3ccccc3)c2NN1C(=O)c1ccncc1 (centres unmarked) |  | MTCC96 | 24 h | > 100 µg/mL
Cc1[nH]c(C(=O)Nc2ccc(C(=O)NCC(=O)O)cc2N2CCNCC2)c(Cl)c1Cl.Cl | broth dilution | ATCC29213 |  | > 32 µg/mL
Cc1nn(-c2ccccc2)c2c1C(c1c[nH]c3ccccc13)N(C(=O)c1ccncc1)N2 (centres unmarked) |  | MTCC96 | 24 h | > 100 µg/mL
CC(O)CSc1nnc(Cn2cnc3c2c(=O)n(C)c(=O)n3C)n1-c1ccccc1 (centres unmarked) |  |  |  | 9000 µg/mL
Cc1nn(-c2ccccc2)c2c1C(c1cncs1)N(C(=O)c1ccncc1)N2 (centres unmarked) |  | MTCC96 | 24 h | 32 µg/mL
CC(C)(C)OC(=O)N[C@@H]1CCN(c2cc(C(=O)NCC(=O)O)ccc2NC(=O)c2cc(Br)c(Br)[nH]2)C1 | broth dilution | ATCC29213 |  | > 32 µg/mL
Cc1nn(-c2ccccc2)c2c1C(c1ccc(N(C)C)cc1)N(C(=O)c1ccncc1)N2 (centres unmarked) |  | MTCC96 | 24 h | 8 µg/mL
CC(O)CSc1nnc(-c2ccccc2)n1-c1ccccc1 (centres unmarked) |  |  |  | 2000 µg/mL
Cc1[nH]c(C(=O)Nc2ccc(C(=O)NCC(=O)O)cc2N2CCN(C(=O)OC(C)(C)C)CC2)c(Cl)c1Cl | broth dilution | ATCC29213 |  | > 32 µg/mL
O=C(C=Cc1ccc(O)c(O)c1)Oc1ccccc1 | broth dilution | FDA209 |  | 16 µg/mL
